Apaf-1 act – human Apaf-1 activation; O14727; Apaf-1 apoptosome caspase-3 activation, DEVD-Rh110 fluorescence; active compounds read low; activity change, negative = activation, % at 20 µM; AID 489031; 330,000 tested, 0.31% active;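 active means activity change at or below -40% at 20 µM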
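Schedule: 30 min preincubation, 50 min reaction, room temperature / System: biochemical Apaf-1 apoptosome reconstitution / Medium: 20 mM HEPES pH 7.5 with CHAPS, BSA / Evaluation: Caspase-3 cleavage activity downstream of Apaf-1 activation / Detection: Caspase-3-released Rh110 fluorescence, 540 nm emission, 480 nm excitation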
Rh110 act interf – Rh110 signal interference in Apaf-1 activator counter-screen. shares compounds with Apaf-1 act. Rh110 fluorescence interference, quenched caspase reaction, Ex480/Em540. AID 504616. 980 tested, under 10 active. fluorescence interference (activity change), % at 20 µM, hits read low;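 active means mean activity change at or below -40% when tested at 20 µM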
Apaf-1 act conf2 – Apaf-1 (human) activation, single-dose confirmed; AID 504617; activity change, negative = activation, % at 20 µM; reconstituted apoptosome caspase-3 activity, DEVD-Rh110 fluorescence; active compounds read low; 980 tested, 5% active; shares compounds with Apaf-1 act;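 active means mean activity change at or below -40%, meaning activation of 40% or more, at 20 µM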
Apaf1 act interf – shows fluorescence interference in the Apaf-1 activator assay format. shares compounds with Apaf-1 act. fluorescence interference counterscreen. EC50, µM. 55 tested, under 10 active. AID 588592; call rule not given here
Starred values were filed as active, the others as inactive; x = no result shown. These entries were drawn from the full list.

SMILES	Apaf-1 act	Rh110 act interf	Apaf-1 act conf2	others
Oc1ccc(/C=N/N2CCCCC2)c(O)c1O	70	x	x
CC(C)Oc1ccc(N2CC(C(=O)Nc3ccc(N4CCOCC4)cc3)CC2=O)cc1 (stereo unspecified)	-107*	8	5
CN1CCN(c2cc3c(c4c2[nH]c2ccccc24)C(=O)CC(C)(C)C3)CC1	50	x	x
CCOC(=O)C(C(=O)OCC)c1cc(Br)c2noc3c2c1C(=O)c1ccccc1-3	89	x	x
O=C(NCc1ccccn1)c1ccc2c(=O)n3nc(Nc4ccccc4)sc3nc2c1	-43*	-4	-38
Cc1nn(Cc2c(F)c(F)c(F)c(F)c2F)c(C)c1NC(=O)c1ccc(COc2ccc(Cl)cc2Cl)o1	46	x	x
CCCCC(=Nc1ccc(N)cc1)C1=C(O)C(C(=O)OC)C(C)(C)CC1=O (stereo unspecified)	62	x	x
C=CC[C@@H](Cc1ccc(F)cc1)C(=O)OC[C@H]1CCCN1C(=O)[C@@H](CC=C)CC(=O)N[C@H](CO)Cc1ccccc1	41	x	x
O=C1CCC(C(=O)OCC(=O)N2N=C3/C(=C/c4ccccc4)CCCC3C2c2ccccc2)N1 (stereo unspecified)	43	x	x
O=C(Nc1ccc2nc(-c3ccco3)c(-c3ccco3)nc2c1)N1CCCCCC1	57	x	x
CCCCCCSc1cccc(-c2nc3cc(C)ccn3c2NCc2ccccc2)c1	40	x	x
Cc1ccc2c(c1)C(O)(C1COC(C)(C)CC1=O)C(=O)N2C (stereo unspecified)	-573*	-4	8
CN1/C(=C\C(=O)COC(=O)c2ccc([N+](=O)[O-])o2)C(C)(C)c2ccccc21	56	x	x
O=C(Cc1ccccc1)NC1(O)C(=O)c2ccccc2C1=O	85	x	x
CCCC[n+]1ccn(C2=C([O-])c3ccccc3C(=O)/C2=N\S(=O)(=O)c2ccc(Cl)cc2)c1	52	x	x
COc1ccc(OCc2cc(C(=O)NC3CCOCC3)no2)c2ccccc12	41	x	x
CCCN(CC(=O)Nc1ccccc1C)C(=O)C1CCN(c2ncnc3sc(C)c(C)c23)CC1	49	x	x
COc1ccc(C)cc1NC(=O)COC(=O)C1COc2ccccc2O1 (stereo unspecified)	-53*	-1	10
Cc1cc(/C=C\c2ccc3cc(N(C)C)ccc3[n+]2C)c(C)n1-c1ccccc1	43	x	x
N#Cc1ccccc1OCC(=O)OCC(=O)N1CCCC1	-110*	11	15
COc1ccc2c(c1)OC/C(=C/c1cccs1)C2=O	-94*	5	12
COC(=O)C1=C(C)N(Cc2ccccc2)C(=NCc2ccccc2)N[C@H]1c1ccccc1	47	x	x
O=C(O)CC1S/C(=N/N=C/c2ccc(-c3ccccc3[N+](=O)[O-])o2)NC1=O (stereo unspecified)	73	x	x
O=C(NCc1nc2ccccc2[nH]1)C1=C[C@H](c2ccccc2)C[C@H](OCc2ccc(CO)cc2)O1	-127*	5	27
CCc1cc2c(=O)nc3n(c2s1)Cc1ccccc1/C3=C(/O)c1cccc([N+](=O)[O-])c1	-198*	0	24
SMILES	Apaf-1 act	Rh110 act interf	Apaf-1 act conf2	others
CCOC(=O)c1c(-c2ccc(-c3ccccc3)cc2)csc1NC(=O)CNCCN(C)C	42	x	x
Cc1[nH]cnc1CSCc1ccc(Cl)cc1	-426*	3	16
CN(C)CCCN1c2ccccc2Sc2ccc(C(F)(F)F)cc21	43	x	x
CCN(CC)C(=O)[C@H]1CC(CC(=O)NC/C=C(\C)CCC=C(C)C)C(=O)N2CCc3c([nH]c4ccc(OC)cc34)[C@]12C (stereo partly specified)	42	x	x
COc1ccc(-c2cc(C)no2)cc1S(=O)(=O)NCCc1ccco1	-382*	5	-1
COc1ccccc1NC(=S)Nc1cccc2cnccc12	97	x	x
CCCCCCCCCCCCCCCC(O)C(N)CO (stereo unspecified)	80	x	x
COC1=C(Nc2ccc(C)cc2)C(=O)c2ccccc2C1=O	61	x	x
C[N+]1(C)CCC(=C2c3ccccc3CC(=O)c3sccc32)CC1	57	x	x
CC[C@@H](C)[C@@H]1CN([C@@H](C)CN2CCC[C@H]2CN2C(N)=NC[C@@H]2Cc2ccccc2)C(=N)N1CCc1ccc(Cl)c(Cl)c1	71	x	x
CCN1CCN(C2=C(NS(=O)(=O)c3ccc(NC(C)=O)cc3)C(=O)c3ccccc3C2=O)CC1	74	x	x
Nc1c(Br)cc(Br)cc1CNC1CCC(O)CC1 (stereo unspecified)	11	x	x
O=C(NC1(O)C(=O)c2ccccc2C1=O)c1ccccc1	94	x	x
CN(C)c1cccc2cccc(N(C)C)c12	89	x	x
CCN(CC)CCNC(=O)c1ccc(NC(C)=O)cc1	-2	x	x
COc1cc(NCCCCCCCN)c2ncccc2c1	95	x	x
COc1cccc2nc3cc(C)c(C)cc3nc12	84	x	x
CCOC(=O)c1c(NC(=O)c2ccno2)c2cc([N+](=O)[O-])ccc2n1C	-45*	9	5
OC(c1cc(C(F)(F)F)nc2c(C(F)(F)F)cccc12)C1CCCCN1 (stereo unspecified)	48	x	x
O=C1Cc2ccccc2C(=O)N1OCc1ccc(Cl)cc1Cl	68	x	x
Cc1ccc(Sc2ncccc2C(=O)NCc2cc([N+](=O)[O-])ccc2O)c(C)c1	-48*	-6	12
O=c1[nH]c2ccc(S(=O)(=O)Nc3ccc(-c4nnc5n4CCCCC5)cc3)cc2o1	-154*	6	16
CC(C)C[C@@H]1CN=C(N)N1C[C@@H]1CCCN1C[C@H](C)N1C[C@@H](Cc2ccccc2)N(CCCC2CCCC2)C1=N	55	x	x
CSCCC(NC(=O)c1ccco1)C(=O)N1CCCC(C(F)(F)F)C1 (stereo unspecified)	-394*	-7	27
Nc1cc2nc3ccccc3oc-2cc1=O	48	x	x
SMILES	Apaf-1 act	Rh110 act interf	Apaf-1 act conf2	others
COn1c2c(c3c4nonc4ccc31)CCCC2	47	x	x	Apaf1 act interf=>100
CCC(CO)Oc1cc(NCc2cccc(C(F)(F)F)c2)c2ncn(C(C)C)c2c1 (stereo unspecified)	41	x	x
CCc1cc[n+](C2=C([O-])c3ccccc3C(=O)/C2=N\S(=O)(=O)c2cccs2)cc1	68	x	x
COc1ccc(OCCNc2c([N+](=O)[O-])c(=O)oc3ccccc23)cc1	73	x	x
OCc1cn(-c2ccc(Cl)cc2)nn1	-56*	8	12
COc1ccc(OC)c(C2CC(=O)N3CN(c4cccc(Cl)c4)CSC3=C2C#N)c1 (stereo unspecified)	81	x	x
CCN1CCN(Cc2ccc(NC(=O)c3cc(NC(=O)c4cc(-c5ccc(OC)cc5)n[nH]4)cc(OC)c3)cc2C(F)(F)F)CC1	56	x	x
CCN(CC)S(=O)(=O)c1ccc(/C=C/C(=O)OCC#N)cc1	-82*	-7	5
CCOc1ccc(Cc2nnc(SCC(=O)Nc3ccc(C(C)=O)cc3)[nH]c2=O)cc1	-416*	8	22
CCc1nc(N2CCN(C(C)=O)CC2)c2c3c(sc2n1)CC(C(C)(C)C)CC3 (stereo unspecified)	42	x	x
CSc1nncc(/C(C)=N\Nc2cccc(C)c2)n1	61	x	x
COc1ccc(-c2nc(C(=O)NCC3CCCO3)cc3c2[nH]c2ccccc23)cc1 (stereo unspecified)	-224*	17	21
CSc1nc(NC(C)(C)C)nc(Oc2ccc(=O)n(C)n2)n1	-55*	6	2
